# High-throughput results (PubChem)
# FLuc act counter: affects firefly luciferase, flagging false hits in luciferase stimulation screens; ATPlite luciferase biochemical, luminescence, 10 min; 0 = ATP-free wells, 1 = DMSO control; activation factor at 10 µM; 200,000 tested, under 10 active;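 active means luciferase activation factor, scaled between plate controls, of at least 2 with compound at 10 µM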
#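 Assay system – cell-free luciferase reagent · Medium – PBS-based ATP solution · Dosing – test compounds dosed from 2 mM stocks in 100% DMSO · Timing – 10 min, room temperature · Technique – light output (luminescence) · Measure – luminescence gain marking luciferase activators · Controls – No-ATP low control, compound-free enzyme-plus-ATP high control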
# FLuc inhib CS: counter-screen for luciferase assay inhibitors: firefly luciferase inhibition; ATPLite firefly luciferase biochemical luminescence, 10 min; P08659; AID 1006; inhibition, % at 10 µM; hit rate 1.5% among 200,000;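 active means inhibition above about 50% when tested at 10 µM, limit read from the data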
# TRAIL sens C8: sensitizes caspase-8 expressing cells to TRAIL. NB7+C8 cells + TRAIL, ATPlite viability luminescence. inhibition (viability loss, TRAIL sensitization), % at 10 µM. hit rate 1% among 360,000;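 active means compounds causing at least 50% loss of cell viability in the single-dose screen, relative to plate controls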
# PPC-1+TRAIL kill: compounds killing PPC-1 cancer cells with TRAIL present (potentiator screen, no TRAIL-free arm); PPC-1 cells + TRAIL, ATPLite viability luminescence; cell killing (% activity), % at 4 µM or 5 µM; hit rate 0.41% among 220,000;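 active means cell killing above 50% in the first pass at 4 µM, then a duplicate retest at 5 µM averaging 50% or more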;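 further: plate controls were cells with TRAIL plus DMSO for no effect and medium-only wells lacking cells for full effect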
# NF-kB expr up: raises NF-kB expression in human neuronal cells | AID 1239 | fold change at 12.5 µM | NF-kB reporter expression; active compounds read high | hit rate 1.6% among 190,000; in the data active means fold change above about 3.3
# APP 5'UTR act: APP 5'UTR luciferase reporter activation | SH-SY5Y APP 5'UTR luciferase reporter, luminescence; zero percent = DMSO vehicle wells | activation, % at 2 µM | hit rate 1% among 190,000 | AID 1276;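 active means activation above a set limit, based on mean plus 3 SD of controls, cut at about 140% in these data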
# * marks the source's active call; other numbers are inactive results; · = no result given. Shown are actives, neighbours in structure and some others; about 2.2% of the full set was active somewhere.
SMILES,FLuc act counter,FLuc inhib CS,TRAIL sens C8,PPC-1+TRAIL kill,NF-kB expr up,APP 5'UTR act
CCc1c(-c2cccc(OC)c2)ncn1Cc1cccc(-c2ccccc2)c1,·,·,23,·,·,·
CC(C)N(C)c1ncnc2c1ncn2[C@H]1CN(Cc2ccc(F)cc2)C[C@@H](CO)O1,·,·,-14,·,·,·
Cc1cn([C@H]2C[C@H](O)[C@@H](/C=C/C(=O)NCc3ccc4c(c3)OCO4)O2)c(=O)[nH]c1=O,·,·,0,·,·,·
COC(=O)CC(=O)CSc1nc2c(cc1C#N)CCCCC2,0.8,20,-1,22,5*,38
CCc1ccc(C(=O)COC(=O)c2cccnc2Cl)cc1,0.1,91*,-4,8,1.4,1
COC(=O)C[C@@H]1OC[C@H](Cc2ccccc2)N1S(=O)(=O)c1ccc(C)cc1,·,·,-5,·,·,·
CS(=O)(=O)c1ncc(Cl)c(C(=O)Nc2ccc(OC(F)F)cc2)n1,·,·,72*,·,·,·
CCN(CC)CCC12CC(C)OC1=Nc1ccccc1NC2=O (centres undefined),·,·,8,·,·,·
Cc1cccc(-c2cc3nc4c(c(N5CCOCC5)n3n2)CCCC4)c1,0.7,30,14,17,1.4,183*
CCOC(=O)c1c2c(n(Cc3ccccc3)c1C)C(=O)C(=O)c1ccccc1-2,·,·,93*,·,·,·
CN(C)CCNCCCNc1c2ccccc2nc2cccc([N+](=O)[O-])c12,·,·,61*,·,·,·
CCOC(=O)c1cnc2c(-c3ccc(F)cc3)cnn2c1C(F)(F)F,1,-3,-2,-2,1.2,17
CCOc1ccc(N=Cc2c(O)c3ccccc3oc2=O)cc1,0.2,78*,-5,10,1.5,-3
COc1cccc(CNC(=O)[C@@H]2CCCN2C(=O)[C@@H]2CCCN2S(=O)(=O)c2ccc(OC)c(C)c2)c1,·,·,3,·,·,·
COCCn1c(C)cc(C(=O)CSc2nc3ccccc3o2)c1C,0.8,18,21,10,1.8,177*
CCC(=O)N1CCCC(C(=O)Nc2nc3ccccc3[nH]2)CC1 (centres undefined),·,·,4,·,·,·
Cc1cc(C(=O)Cn2nc(C(=O)O)c3ccccc3c2=O)c(C)n1C1CC1,0.9,11,5,-13,0.75,26
COc1cc(Cn2c3ccc(NC(=O)CCc4ccc(O)cc4)cc3c(=O)n2C)ccc1F,·,·,6,·,·,·
O=C1C(C=Nc2ccccc2)=C(O)c2ccccc21,0.1,86*,50*,29,2.6,103
COc1ccc2cnn(CCOc3ccccc3)c(=O)c2c1OC,0.8,21,10,4,3.6*,176*
CCCCOC(=O)Nc1ccc(N(C)C)cc1,0.5,48,20,21,4*,171*
Clc1ccc(C2=NN=C3COc4ccccc4N3C2)cc1,1,-2,-4,17,1.4,19
COC(=O)[C@@]12C[C@@H](CC(=O)NCc3cccc(C(F)(F)F)c3)C(=O)N(Cc3ccc4c(c3)OCO4)C1=CCC(C)(C)C2,·,·,29,·,·,·
Cc1ccsc1/C=C1\CCc2ccccc2C1=O,0.1,92*,79*,50,3.5*,138*
c1ccc(-c2nc3ccccc3[nH]2)cc1,·,·,25,·,·,·
SMILES,FLuc act counter,FLuc inhib CS,TRAIL sens C8,PPC-1+TRAIL kill,NF-kB expr up,APP 5'UTR act
CCCNC(=O)C1(C)CCN(Cc2ccc(OC)c3ccccc23)C1 (centres undefined),·,·,-2,·,·,·
O=c1cc(-c2ccc(F)cc2)oc2ccccc12,·,·,3,·,·,26
Cc1ccc(-c2cn3cccc(C)c3n2)cc1,0.3,69*,36,39,7.7*,154*
CN1OC[C@@H]2CN(C(=S)NCCc3ccccc3)[C@H](c3ccc(-n4ccnc4)cc3)C[C@@H]21,·,·,6,·,·,·
c1ccc(CNc2nc(NCC3CC3)nc3cc(-c4ccccc4)sc23)cc1,·,·,55*,·,·,·
CCC(=O)Nc1cccc(-c2cn3cccc(C)c3n2)c1,·,·,11,28,·,·
O=c1[nH]c(SCCc2ccccc2)nc2c1CCC2,·,·,-1,·,·,·
Cc1ccsc1/C=N/Nc1cccc(C(=O)O)c1,0.4,59*,16,1,14*,-42
O=C(O)CSc1ncnc2nc[nH]c12,1.1,-6,11,-3,1.1,·
Cc1ccccc1NC(=S)NNC(=O)c1csc2c1CCC(C)C2 (centres undefined),0.4,60*,17,39,0.46,180*
O=C(CS(=O)(=O)c1ccccc1)c1ccc2c(c1)OCCO2,0.4,58*,5,19,2.3,100
